These results are taken from article PMC3228901 (Cancer research, 2011).

The test system of one series is HeLa. The series is described as follows: Growth of HeLa cells. The class given is cell-based. As to conditions: even at relatively high concentrations (100–200 μM).
The target of series [1] is recombinant human LSD1 protein (Homo sapiens, UniProt O60341). In words: In vitro LSD1 demethylation assay, di-methylated H3K4 peptide, mass-spectrometry. In kind it is biochemical. The note with it: read-out: half maximal inhibitory concentration (IC50) for LSD1, 30 °C, 1 hour, MS peak areas. A digest of the protocol:
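GST-tagged human LSD1 was expressed in bacteria and purified; protein was also obtained commercially. The enzyme was incubated with di-methylated H3K4 peptide at 30 °C for 1 h, with test compound at 0–100 μM (0, 1, 2, 5, 10, 20, 50, 100 μM). Me1 and Me0 products were read by MALDI TOF/TOF MS. Conversion efficiency came from integrated product peak areas, and IC50 was fitted from conversion efficiency.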

The next series deals with 293. In words: Growth of 293 cells. The class given is cell-based. The note with it: even at relatively high concentrations (100–200 μM).
The next series relates to NIH 3T3. The series is described as follows: Growth of NIH 3T3 cells. The class given is cell-based. As to conditions: even at relatively high concentrations (100–200 μM).
Series [2] relates to F9 cells. The series is described as follows: Growth of F9 cells, cell numbers counted. In kind it is cell-based, mouse. As to conditions: 50 μM, 30 hours. Summed up:
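F9 cells on gelatin-coated dishes in DMEM/10% FBS were treated with DMSO or 50 μM test compound for 30 h. Cells were then counted and expressed as percent of DMSO control. A separate concentration series was also run over 30 h.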

Series [3] concerns CHRM4 and SCN3A gene expression in F9 cells. In kind it is cell-based, mouse. As to conditions: 10 μM, 24 hours, quantitative RT-PCR. Summed up:
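F9 mouse teratocarcinoma cells, grown in DMEM with 10% FBS on 0.1% gelatin-coated dishes, exposed to 10 μM test compound for 24 h; dose series also run in F9 and HeLa cells. CHRM4 and SCN3A mRNA quantified by real-time RT-PCR. LSD1 siRNA-treated F9 cells served as comparison.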

Another series has as its system NCCIT cells. The series is described as follows: Growth of NCCIT cells. The class given is cell-based, human. As to conditions: 50 μM, 30 hours. A digest of the protocol: (§1)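 Human pluripotent NCCIT and NTERA-2 cells, maintained in DMEM with 10% FBS, were exposed to 50 μM test compound for 30 h and growth assessed. Non-pluripotent HeLa, 293 and NIH3T3 cells were run under the same conditions.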

The subject of another series is NTERA-2 cells. The series is described as follows: Growth of NTERA-2 cells. The class given is cell-based, human. As to conditions: 50 μM, 30 hours. Summed up: as §1
In a further series the test system is mouse ES cells. The series is described as follows: Spherical growth of embryonic stem cells. The class given is cell-based. As to conditions: 50 μM, 30 hours. Summed up:
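Mouse ES cells, cultured on irradiated mouse embryonic fibroblasts in DMEM with 10% FBS, were treated with DMSO or 50 μM test compound for 30 h. Spherical colony growth was then examined.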

The test system of series [4] is F9 cells. In words: Cell permeability assay in F9 cells, mass-spectrometry. The note with it: 2 hours incubation, washed cells. In kind it is in vitro ADME, mouse. A digest of the protocol:
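F9 cells exposed to test compound for 2 h, with DMSO as control, then extensively washed and lysed immediately. Lysate mixed with 4 volumes acetone at −20 °C for 6 h, precipitate removed by centrifugation, supernatant lyophilized and redissolved in methanol. Compound detected by mass spectrometry against pure compound and untreated-cell lysate as m/z references.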

Series [5] concerns methylated H3K4 in F9 embryonic teratocarcinoma cells. In words: Histone H3 methylation in F9 cells, Western blotting. The class given is cell-based, mouse. The note with it: for IC50: read-out: IC50 in F9 cells (histone H3K4 methylation), various concentrations. A digest of the protocol:
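F9 cells received 10 μM test compound for 24 h, plus a concentration series. Total histones were then extracted. Mono- and di-methylated H3K4, tri-methylated H3K4, di-methylated H3K9 and total histone H3 were probed by Western blot with specific antibodies. F9 cells given 50 nM LSD1 siRNA for 48 h served as comparison.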

As to `N=C(N)c1ccc(C(=O)N2CCN(C(=O)c3cc(CN4CCN(C(=N)N)CC4)cc([N+](=O)[O-])c3)CC2)cc1` [CBB1003], the “growth inhibition of HeLa cells” value in the series with HeLa is on record as “did not display any significant growth inhibition”. Further, in series [1], the IC50 stood at 10.5 µM. Besides, in the series on 293, the “growth inhibition of 293 cells” value was “did not display any significant growth inhibition”. In addition, in the series with NIH 3T3, the “growth inhibition of NIH 3T3 cells” value is reported as “did not display any significant growth inhibition”. The “growth of F9 cells” value in the series with F9 cells [2] is on record as “significantly inhibit”. Further, in [3], the “activation of CHRM4 and SCN3A expression” value is reported as “led to the activation”. Further, the “growth of NCCIT cells” value in the series with NCCIT cells is “inhibited”. The “growth of NTERA-2 cells” value with NTERA-2 cells is listed as “inhibited”. The “spherical growth of ES cells” value with mouse ES cells is reported as “substantial inhibition”. The “presence of compound in F9 cells after exposure” value in the series with F9 cells [4] is “readily found”. For the same compound, in [5] (10 μM, 24 hours), the “effect on mono- and di-methylated H3K4 in F9 cells” value is given as “reproducible increase”; the “effect on tri-methylated H3K4 and di-methylated H3K9 in F9 cells” value was “very little effects”. The IC50 in series [5] lay within 5 to 10 µM.

Take `COC(=O)c1cc(CN2CCN(C(=N)N)CC2)cc(C(=O)N2CCN(C(=O)c3ccc(C(=N)N)cc3)CC2)c1` [CBB1007]: the “growth inhibition of HeLa cells” value with HeLa is given as “did not display any significant growth inhibition”. The results for the IC50 in series [1] and in series [5] were 5.27 µM and 1 to 5 µM, respectively. In the series with 293, the “growth inhibition of 293 cells” value was “did not display any significant growth inhibition”. Moreover, the “growth inhibition of NIH 3T3 cells” value with NIH 3T3 is “did not display any significant growth inhibition”. For the same compound, the “growth of F9 cells” value in the series with F9 cells [2] is recorded as “significantly inhibit”. Also, in the series on NCCIT cells, the “growth of NCCIT cells” value was “inhibited”. Further, the “growth of NTERA-2 cells” value in the series with NTERA-2 cells is “inhibited”. Also, the “spherical growth of ES cells” value in the series on mouse ES cells is “substantial inhibition”.
